According to ChEMBL document CHEMBL5143669, “Stapled peptides as scaffolds for developing radiotracers for intracellular targets: Preliminary evaluation of a radioiodinated MDM2-binding stapled peptide in the SJSA-1 osteosarcoma model” (Bioorg Med Chem Lett, 2022):

Columns and labels:
[1] = Drug uptake in MDM2-amplified human SJSA-1 cells expressing wild type p53 assessed as released into supernatant incubated for 0.5 hrs subsequently re-incubating the cells with fresh medium for up to 2 hrs; format: ADME, cell-based; conditions: sjsa-1, 0.5 h
Method in brief: (§1)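 SJSA-1 cells were loaded with 125I-labeled peptide for 1 h, then reincubated in fresh medium for 0.5–2 h. Cell-retained activity and cumulative release into the supernatant were expressed as percentage of initially bound activity.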

[2] = Drug uptake in MDM2-amplified human SJSA-1 cells expressing wild type p53 assessed as initially bound radioactivity incubated for 1 hrs subsequently re-incubating the cells with fresh medium for up to 2 hrs; format: ADME, cell-based; conditions: sjsa-1, 1 h; method in brief: as §1
[3] = Biodistribution in Lung of athymic mouse xenografted with human SJSA-1 cells at 166.5 kBq, iv after 30 mins by automated gamma counting method; format: ADME, organism-based; conditions: in vivo, 0.5 h
Method in brief: (§2)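 125I-labeled peptide (166.5 kBq in 100 μL) was injected via tail vein into athymic mice bearing flank SJSA-1 xenografts, n = 5 per time point. Tumors, blood and major organs were gamma-counted at 0.5, 2, 6 and 24 h post-injection. Values are %ID/g.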

[4] = Biodistribution in Urinary bladder of athymic mouse xenografted with human SJSA-1 cells at 166.5 kBq, iv after 30 mins by automated gamma counting method; format: ADME, organism-based; conditions: in vivo, 0.5 h
Method in brief: (§3)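 Athymic mice bearing flank SJSA-1 xenografts received 125I-SIB-labeled peptide (166.5 kBq, 100 μL) by tail vein; groups of five per time point. Tumor, blood and organs were taken at 0.5–24 h and counted by gamma counter; values expressed as %ID/g.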

[5] = Biodistribution in Small intestine of athymic mouse xenografted with human SJSA-1 cells at 166.5 kBq, iv after 30 mins by automated gamma counting method; format: ADME, organism-based; conditions: in vivo, 0.5 h; method in brief: as §2
[6] = Biodistribution in Thyroid of athymic mouse xenografted with human SJSA-1 cells at 166.5 kBq, iv after 30 mins by automated gamma counting method; format: ADME, organism-based, Thyroid gland; conditions: in vivo, 0.5 h; method in brief: as §3
[7] = Biodistribution in Bone of athymic mouse xenografted with human SJSA-1 cells at 166.5 kBq, iv after 30 mins by automated gamma counting method; format: ADME, organism-based, Bone element; conditions: in vivo, 0.5 h; method in brief: as §2
[8] = Biodistribution in Liver of athymic mouse xenografted with human SJSA-1 cells at 166.5 kBq, iv after 2 hrs by automated gamma counting method; format: ADME, organism-based; conditions: in vivo; method in brief: as §2
[9] = Biodistribution in Spleen of athymic mouse xenografted with human SJSA-1 cells at 166.5 kBq, iv after 2 hrs by automated gamma counting method; format: ADME, organism-based; conditions: in vivo; method in brief: as §2
[10] = Biodistribution in Lung of athymic mouse xenografted with human SJSA-1 cells at 166.5 kBq, iv after 2 hrs by automated gamma counting method; format: ADME, organism-based; conditions: in vivo; method in brief: as §2
[11] = Biodistribution in Heart of athymic mouse xenografted with human SJSA-1 cells at 166.5 kBq, iv after 2 hrs by automated gamma counting method; format: ADME, organism-based; conditions: in vivo; method in brief: as §2
[12] = Biodistribution in Urinary bladder of athymic mouse xenografted with human SJSA-1 cells at 166.5 kBq, iv after 2 hrs by automated gamma counting method; format: ADME, organism-based; conditions: in vivo; method in brief: as §3
[13] = Biodistribution in Stomach of athymic mouse xenografted with human SJSA-1 cells at 166.5 kBq, iv after 2 hrs by automated gamma counting method; format: ADME, organism-based; conditions: in vivo; method in brief: as §3
[14] = Biodistribution in Thyroid of athymic mouse xenografted with human SJSA-1 cells at 166.5 kBq, iv after 2 hrs by automated gamma counting method; format: ADME, organism-based, Thyroid gland; conditions: in vivo; method in brief: as §3
[15] = Biodistribution in Muscle of athymic mouse xenografted with human SJSA-1 cells at 166.5 kBq, iv after 2 hrs by automated gamma counting method; format: ADME, organism-based, Muscle tissue; conditions: in vivo; method in brief: as §2
[16] = Biodistribution in Blood of athymic mouse xenografted with human SJSA-1 cells at 166.5 kBq, iv after 2 hrs by automated gamma counting method; format: ADME, organism-based; conditions: in vivo; method in brief: as §2
[17] = Biodistribution in Tumor of athymic mouse xenografted with human SJSA-1 cells at 166.5 kBq, iv after 2 hrs by automated gamma counting method; format: ADME, organism-based, Neoplasm; conditions: in vivo; method in brief: as §3
[18] = Biodistribution in Bone of athymic mouse xenografted with human SJSA-1 cells at 166.5 kBq, iv after 2 hrs by automated gamma counting method; format: ADME, organism-based, Bone element; conditions: in vivo; method in brief: as §2
[19] = Biodistribution in Heart of athymic mouse xenografted with human SJSA-1 cells at 166.5 kBq, iv after 6 hrs by automated gamma counting method; format: ADME, organism-based; conditions: in vivo; method in brief: as §2
[20] = Biodistribution in Kidney of athymic mouse xenografted with human SJSA-1 cells at 166.5 kBq, iv after 6 hrs by automated gamma counting method; format: ADME, organism-based; conditions: in vivo; method in brief: as §2
[21] = Biodistribution in Stomach of athymic mouse xenografted with human SJSA-1 cells at 166.5 kBq, iv after 6 hrs by automated gamma counting method; format: ADME, organism-based; conditions: in vivo; method in brief: as §3
[22] = Biodistribution in Small intestine of athymic mouse xenografted with human SJSA-1 cells at 166.5 kBq, iv after 6 hrs by automated gamma counting method; format: ADME, organism-based; conditions: in vivo; method in brief: as §2
[23] = Biodistribution in Large intestine of athymic mouse xenografted with human SJSA-1 cells at 166.5 kBq, iv after 6 hrs by automated gamma counting method; format: ADME, organism-based; conditions: in vivo; method in brief: as §2
[24] = Biodistribution in Thyroid of athymic mouse xenografted with human SJSA-1 cells at 166.5 kBq, iv after 6 hrs by automated gamma counting method; format: ADME, organism-based, Thyroid gland; conditions: in vivo; method in brief: as §3
[25] = Biodistribution in Muscle of athymic mouse xenografted with human SJSA-1 cells at 166.5 kBq, iv after 6 hrs by automated gamma counting method; format: ADME, organism-based, Muscle tissue; conditions: in vivo; method in brief: as §2
[26] = Biodistribution in Tumor of athymic mouse xenografted with human SJSA-1 cells at 166.5 kBq, iv after 6 hrs by automated gamma counting method; format: ADME, organism-based, Neoplasm; conditions: in vivo; method in brief: as §3
[27] = Biodistribution in Bone of athymic mouse xenografted with human SJSA-1 cells at 166.5 kBq, iv after 6 hrs by automated gamma counting method; format: ADME, organism-based, Bone element; conditions: in vivo; method in brief: as §2
[28] = Biodistribution in Liver of athymic mouse xenografted with human SJSA-1 cells at 166.5 kBq, iv after 24 hrs by automated gamma counting method; format: ADME, organism-based; conditions: in vivo; method in brief: as §2
[29] = Biodistribution in Heart of athymic mouse xenografted with human SJSA-1 cells at 166.5 kBq, iv after 24 hrs by automated gamma counting method; format: ADME, organism-based; conditions: in vivo; method in brief: as §2
[30] = Biodistribution in Urinary bladder of athymic mouse xenografted with human SJSA-1 cells at 166.5 kBq, iv after 24 hrs by automated gamma counting method; format: ADME, organism-based; conditions: in vivo; method in brief: as §3
[31] = Biodistribution in Stomach of athymic mouse xenografted with human SJSA-1 cells at 166.5 kBq, iv after 24 hrs by automated gamma counting method; format: ADME, organism-based; conditions: in vivo; method in brief: as §3
[32] = Biodistribution in Small intestine of athymic mouse xenografted with human SJSA-1 cells at 166.5 kBq, iv after 24 hrs by automated gamma counting method; format: ADME, organism-based; conditions: in vivo; method in brief: as §2
[33] = Biodistribution in Muscle of athymic mouse xenografted with human SJSA-1 cells at 166.5 kBq, iv after 24 hrs by automated gamma counting method; format: ADME, organism-based, Muscle tissue; conditions: in vivo; method in brief: as §2
[34] = Biodistribution in Blood of athymic mouse xenografted with human SJSA-1 cells at 166.5 kBq, iv after 24 hrs by automated gamma counting method; format: ADME, organism-based; conditions: in vivo; method in brief: as §2
[35] = Biodistribution in Tumor of athymic mouse xenografted with human SJSA-1 cells at 166.5 kBq, iv after 24 hrs by automated gamma counting method; format: ADME, organism-based, Neoplasm; conditions: in vivo; method in brief: as §3
[36] = Biodistribution in Skin of athymic mouse xenografted with human SJSA-1 cells at 166.5 kBq, iv after 24 hrs by automated gamma counting method; format: ADME, organism-based, Skin of body; conditions: in vivo; method in brief: as §2
[37] = Biodistribution in Brain of athymic mouse xenografted with human SJSA-1 cells at 166.5 kBq, iv after 24 hrs by automated gamma counting method; format: ADME, organism-based; conditions: in vivo; method in brief: as §2

Drug uptake [1]: 16.9%
Drug uptake [2]: 72.8%
Drug uptake [3]: 4.27 % ID/g
Drug uptake [4]: 0.61 % ID/g
Drug uptake [5]: 0.43 % ID/g
Drug uptake [6]: 0.89 % ID/g
Drug uptake [7]: 0.38 % ID/g
Drug uptake [8]: 18.41 % ID/g
Drug uptake [9]: 1.8 % ID/g
Drug uptake [10]: 2.72 % ID/g
Drug uptake [11]: 2.44 % ID/g
Drug uptake [12]: 0.58 % ID/g
Drug uptake [13]: 0.53 % ID/g
Drug uptake [14]: 1.14 % ID/g
Drug uptake [15]: 0.24 % ID/g
Drug uptake [16]: 6.84 % ID/g
Drug uptake [17]: 2.19 % ID/g
Drug uptake [18]: 0.33 % ID/g
Drug uptake [19]: 2.14 % ID/g
Drug uptake [20]: 2.5 % ID/g
Drug uptake [21]: 1.9 % ID/g
Drug uptake [22]: 3.84 % ID/g
Drug uptake [23]: 4.44 % ID/g
Drug uptake [24]: 1.19 % ID/g
Drug uptake [25]: 0.25 % ID/g
Drug uptake [26]: 2.11 % ID/g
Drug uptake [27]: 0.29 % ID/g
Drug uptake [28]: 4.72 % ID/g
Drug uptake [29]: 0.37 % ID/g
Drug uptake [30]: 0.29 % ID/g
Drug uptake [31]: 0.84 % ID/g
Drug uptake [32]: 0.86 % ID/g
Drug uptake [33]: 0.16 % ID/g
Drug uptake [34]: 0.62 % ID/g
Drug uptake [35]: 0.36 % ID/g
Drug uptake [36]: 0.52 % ID/g
Drug uptake [37]: 0.02 % ID/g
SMILES: CC(=O)NC(CCCCNC(=O)c1cccc([125I])c1)C(=O)NCCCCCC(=O)N[C@H](C(=O)N[C@@H](CO)C(=O)N[C@@H](Cc1ccccc1)C(=O)N[C@@]1(C)CCCCCC/C=C/CCC[C@@](C)(C(=O)N[C@@H](CCC(=O)O)C(=O)N[C@@H](CC(N)=O)C(=O)N[C@@H](Cc2ccccc2)C(N)=O)NC(=O)[C@H](CC(C)C)NC(=O)[C@H](CC(C)C)NC(=O)[C@H](C)NC(=O)[C@H](Cc2c[nH]c3ccccc23)NC(=O)[C@H](Cc2ccc(O)cc2)NC(=O)[C@H](CCC(=O)O)NC1=O)[C@@H](C)O (some centres not stated)
